According to ChEMBL document CHEMBL1148220, “Antineoplastic agents. 529. Isolation and structure of nootkastatins 1 and 2 from the Alaskan yellow cedar Chamaecyparis nootkatensis” (2004):
Values after ≈ are worked out from the molar mass of the structure shown. Active and inactive are the calls of the source. The rule behind the calls is not given here.

What was measured:
Staphylococcus aureus [1] = test: Antimicrobial activity against Staphylococcus aureus ATCC 29213 after 24 hrs by broth microdilution assay; format: functional; conditions: ATCC 29213, 24 h
Summary of the method: (§1)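 Bacterial MICs were determined by NCCLS broth microdilution. Compounds were dissolved in a small volume of sterile DMSO and diluted in the appropriate medium just before testing. MIC was the lowest concentration giving no visible growth (optically clear). Assays were repeated on separate days.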

KM-20L2 = test: Cytotoxicity against human KM20L2 cells after 48 hrs by SRB assay; format: functional; conditions: KM-20L2, 48 h
SF-268 = test: Cytotoxicity against human SF268 cells after 48 hrs by SRB assay; format: functional; conditions: SF-268, 48 h
Cryptococcus neoformans [2] = test: Antimicrobial activity against fluconazole-resistant Cryptococcus neoformans after 48 hrs by broth microdilution assay; format: functional
Summary of the method: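 Yeast broth microdilution following NCCLS. Compounds were dissolved in sterile DMSO and diluted in medium immediately before testing. MIC was the lowest concentration leaving the well optically clear, with no visible growth.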

Enterococcus faecium [3] = test: Antimicrobial activity against vancomycin-resistant Enterococcus faecium after 24 hrs by broth microdilution assay; format: functional
Summary of the method: (§2)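 NCCLS broth microdilution for bacteria. Compounds were dissolved in a small volume of sterile DMSO and diluted in medium just before testing. MIC was the lowest concentration giving no visible growth (optically clear). Assays were repeated on separate days.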

Nakaseomyces glabratus [4] = test: Antimicrobial activity against Candida glabrata after 48 hrs by broth microdilution assay in presence of 25% human serum; format: functional
Summary of the method: (§3)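 For yeasts, NCCLS broth microdilution was run in medium supplemented with 25% heat-inactivated, filter-sterilized normal human serum. Compounds were reconstituted in sterile DMSO and diluted in medium just before the assay. MIC was the lowest concentration giving optically clear wells.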

Staphylococcus aureus [5] = test: Antimicrobial activity against Staphylococcus aureus ATCC 29213 after 24 hrs by broth microdilution assay in presence of 25% human serum; format: functional; conditions: ATCC 29213, 24 h
Summary of the method: (§4)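 Bacteria were tested by NCCLS broth microdilution in medium containing 25% heat-inactivated, filter-sterilized normal human serum. Compounds were dissolved in sterile DMSO and diluted in medium immediately before use. MIC was the lowest concentration with no visible growth (optically clear). Assays were repeated on separate days.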

Enterococcus faecium [6] = test: Antimicrobial activity against vancomycin-resistant Enterococcus faecium after 24 hrs by broth microdilution assay in presence of 25% human serum; format: functional
Summary of the method: as §4, with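 “Bacterial” for “Bacteria were tested by”, “microdilution run” for “microdilution”, “with” for “containing”, “taken up” for “dissolved”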

Neisseria gonorrhoeae [7] = test: Antimicrobial activity against Neisseria gonorrhoeae ATCC 49226 after 24 hrs by broth microdilution assay in presence of 25% human serum; format: functional; conditions: ATCC 49226, 24 h; summary of the method: as §4
Staphylococcus aureus [8] = test: Antimicrobial activity against methicillin-resistant Staphylococcus aureus after 24 hrs by broth microdilution assay in presence of 25% human serum; format: functional
Summary of the method: as §4, with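 “Bacterial” for “Bacteria were tested by”, “microdilution run” for “microdilution”, “with” for “containing”, “taken up” for “dissolved”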

[9] = system: Staphylococcus epidermidis; test: Antimicrobial activity against Staphylococcus epidermidis ATCC 49461 after 24 hrs by broth microdilution assay in presence of 25% human serum; format: functional; conditions: ATCC 49461, 24 h; summary of the method: as §4
Streptococcus pneumoniae [10] = test: Antimicrobial activity against penicillin-resistant Streptococcus pneumoniae after 24 hrs by broth microdilution assay in presence of 25% human serum; format: functional
Summary of the method: as §4, with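 “Bacterial” for “Bacteria were tested by”, “microdilution run” for “microdilution”, “with” for “containing”, “taken up” for “dissolved”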

Cryptococcus neoformans [11] = test: Antimicrobial activity against Cryptococcus neoformans ATCC 90122 after 24 hrs by broth microdilution assay in presence of 25% human serum; format: functional; conditions: ATCC 90112, 24 h, in the assay text read “ATCC 90112” for “ATCC 90122”; summary of the method: as §3
Enterococcus faecalis [12] = test: Antimicrobial activity against Enterococcus faecalis ATCC 29212 after 24 hrs by broth microdilution assay; format: functional; conditions: ATCC 29212, 24 h; summary of the method: as §1
Enterobacter cloacae [13] = test: Antimicrobial activity against Enterobacter cloacae ATCC 13047 at 64 ug/mL after 24 hrs by broth microdilution assay; format: functional, organism-based
Candida albicans [14] = test: Antimicrobial activity against Candida albicans ATCC 90028 after 48 hrs by broth microdilution assay in presence of 25% human serum; format: functional; conditions: ATCC 90028, 48 h; summary of the method: as §3
[15] = system: Staphylococcus epidermidis; test: Antimicrobial activity against Staphylococcus epidermidis ATCC 49461 after 24 hrs by broth microdilution assay; format: functional; conditions: ATCC 49461, 24 h; summary of the method: as §1
BXPC-3 = test: Cytotoxicity against human BxPC3 cells after 48 hrs by SRB assay; format: functional; conditions: BXPC-3, 48 h
Micrococcus luteus [16] = test: Antimicrobial activity against Micrococcus luteus Presque Isle 456 after 24 hrs by broth microdilution assay in presence of 25% human serum; format: functional; summary of the method: as §4
MCF7 = test: Cytotoxicity against human MCF7 cells after 48 hrs by SRB assay; format: functional; conditions: MCF7, 48 h
Neisseria gonorrhoeae [17] = test: Antimicrobial activity against Neisseria gonorrhoeae ATCC 49226 at 64 ug/mL after 24 hrs by broth microdilution assay; format: functional; conditions: ATCC 49226, 24 h
P388 = test: Cytotoxicity against mouse P388 cells; format: functional; conditions: read-out: ED50 (the source's name)
Enterococcus faecalis [18] = test: Antimicrobial activity against Enterococcus faecalis ATCC 29212 after 24 hrs by broth microdilution assay in presence of 25% human serum; format: functional; conditions: ATCC 29212, 24 h; summary of the method: as §4
Streptococcus pneumoniae [19] = test: Antimicrobial activity against Streptococcus pneumoniae ATCC 6303 after 24 hrs by broth microdilution assay in presence of 25% human serum; format: functional; conditions: ATCC 6303, 24 h; summary of the method: as §4
Streptococcus pyogenes [20] = test: Antimicrobial activity against penicillin-resistant Streptococcus pyogenes after 24 hrs by broth microdilution assay; format: functional; summary of the method: as §2
Rhodococcus sp. [21] = test: Antimicrobial activity against Rhodococcus sp. after 24 hrs by broth microdilution assay; format: functional; conditions: Rhodococcus sp. (in: high G+C Gram-positive bacteria); summary of the method: as §1
Micrococcus luteus [22] = test: Antimicrobial activity against Micrococcus luteus Presque Isle 456 after 24 hrs by broth microdilution assay; format: functional; summary of the method: as §1
Escherichia coli [23] = test: Antimicrobial activity against Escherichia coli ATCC 25922 after 24 hrs by broth microdilution assay in presence of 25% human serum; format: functional; conditions: ATCC 25922, 24 h; summary of the method: as §4
Rhodococcus sp. [24] = test: Antimicrobial activity against Rhodococcus sp. after 24 hrs by broth microdilution assay in presence of 25% human serum; format: functional; conditions: Rhodococcus sp. (in: high G+C Gram-positive bacteria); summary of the method: as §4
Streptococcus pyogenes [25] = test: Antimicrobial activity against penicillin-resistant Streptococcus pyogenes after 24 hrs by broth microdilution assay in presence of 25% human serum; format: functional
Summary of the method: as §4, with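 “Bacterial” for “Bacteria were tested by”, “microdilution run” for “microdilution”, “with” for “containing”, “taken up” for “dissolved”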

Escherichia coli [26] = test: Antimicrobial activity against Escherichia coli ATCC 25922 at 64 ug/mL after 24 hrs by broth microdilution assay; format: functional, organism-based
Streptococcus pneumoniae [27] = test: Antimicrobial activity against penicillin-resistant Streptococcus pneumoniae after 24 hrs by broth microdilution assay; format: functional; summary of the method: as §2
[28] = system: Stenotrophomonas maltophilia; test: Antimicrobial activity against Stenotrophomonas maltophilia ATCC 13637 after 24 hrs by broth microdilution assay in presence of 25% human serum; format: functional; conditions: ATCC 13637, 24 h; summary of the method: as §4
[29] = system: Stenotrophomonas maltophilia; test: Antimicrobial activity against Stenotrophomonas maltophilia ATCC 13637 at 64 ug/mL after 24 hrs by broth microdilution assay; format: functional, organism-based
NCI-H460 = test: Cytotoxicity against human NCI-H460 cells after 48 hrs by SRB assay; format: functional; conditions: NCI-H460, 48 h
Cryptococcus neoformans [30] = test: Antimicrobial activity against Cryptococcus neoformans ATCC 90122 after 24 hrs by broth microdilution assay; format: functional; conditions: ATCC 90112, 24 h, in the assay text read “ATCC 90112” for “ATCC 90122”
Summary of the method: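 Yeasts were tested by NCCLS broth microdilution. Compounds were dissolved in a small volume of sterile DMSO and diluted in the appropriate medium immediately before testing. MIC was the lowest concentration inhibiting all visible growth (optically clear). Assays were repeated on separate days.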

Nakaseomyces glabratus [31] = test: Antimicrobial activity against Candida glabrata at 64 ug/mL after 48 hrs by broth microdilution assay; format: functional, organism-based
Streptococcus pneumoniae [32] = test: Antimicrobial activity against Streptococcus pneumoniae ATCC 6303 after 24 hrs by broth microdilution assay; format: functional; conditions: ATCC 6303, 24 h; summary of the method: as §1
Cryptococcus neoformans [33] = test: Antimicrobial activity against fluconazole-resistant Cryptococcus neoformans after 48 hrs by broth microdilution assay in presence of 25% human serum; format: functional
Candida albicans [34] = test: Antimicrobial activity against Candida albicans ATCC 90028 at 64 ug/mL after 48 hrs by broth microdilution assay; format: functional, organism-based
Staphylococcus aureus [35] = test: Antimicrobial activity against methicillin-resistant Staphylococcus aureus after 24 hrs by broth microdilution assay; format: functional; summary of the method: as §2
Enterobacter cloacae [36] = test: Antimicrobial activity against Enterobacter cloacae ATCC 13047 after 24 hrs by broth microdilution assay in presence of 25% human serum; format: functional; conditions: ATCC 13047, 24 h; summary of the method: as §4
DU-145 = test: Cytotoxicity against human DU145 cells after 48 hrs by SRB assay; format: functional; conditions: DU-145, 48 h

In the case of `CO[C@@H]1C[C@H]2C(C)(C)CCC[C@]2(C)c2ccc(O)c(C(C)C)c21`, the MIC (Staphylococcus aureus [1]) is reported as 4 µg/mL (≈ 12.6 µM), the GI50 (KM-20L2) is reported as 1.6 µg/mL (≈ 5.06 µM) and the GI50 (SF-268) is reported as 1.9 µg/mL (≈ 6 µM). It also gave an MFC (Cryptococcus neoformans [2]) of 4 µg/mL (≈ 12.6 µM), an MIC (Cryptococcus neoformans [2]) of 4 µg/mL (≈ 12.6 µM) and an MBC (Enterococcus faecium [3]) of 4 µg/mL (≈ 12.6 µM). For the same compound, the MIC (Enterococcus faecium [3]) was 4 µg/mL (≈ 12.6 µM), the MIC (Nakaseomyces glabratus [4]) was greater than 64 µg/mL and the MIC (Staphylococcus aureus [5]) was greater than 64 µg/mL. The MIC (Enterococcus faecium [6]) was greater than 64 µg/mL, the MIC (Neisseria gonorrhoeae [7]) was greater than 64 µg/mL and the MIC (Staphylococcus aureus [8]) was greater than 64 µg/mL. The MIC [9] was greater than 64 µg/mL, the MIC (Streptococcus pneumoniae [10]) was greater than 64 µg/mL and the MIC (Cryptococcus neoformans [11]) was greater than 64 µg/mL. For the same compound, the MIC (Enterococcus faecalis [12]) was 4 µg/mL (≈ 12.6 µM), the Activity (Enterobacter cloacae [13]) was “inactive” and the MIC (Candida albicans [14]) was greater than 64 µg/mL. The MBC [15] was 16 µg/mL (≈ 50.6 µM), the MIC [15] was 2 µg/mL (≈ 6.32 µM) and the GI50 (BXPC-3) was 1.5 µg/mL (≈ 4.74 µM). The MIC (Micrococcus luteus [16]) was greater than 64 µg/mL, the GI50 (MCF7) was 1.5 µg/mL (≈ 4.74 µM) and the MIC (Neisseria gonorrhoeae [17]) was 4 µg/mL (≈ 12.6 µM). The EC50 (P388) was greater than 10 µg/mL, the MIC (Enterococcus faecalis [18]) was greater than 64 µg/mL and the MIC (Streptococcus pneumoniae [19]) was greater than 64 µg/mL. The MBC (Streptococcus pyogenes [20]) was 32 µg/mL (≈ 101 µM), the MIC (Streptococcus pyogenes [20]) was 16 µg/mL (≈ 50.6 µM) and the MBC (Rhodococcus sp. [21]) was 8 µg/mL (≈ 25.3 µM). It also gave an MIC (Rhodococcus sp. [21]) of 2 µg/mL (≈ 6.32 µM), an MIC (Micrococcus luteus [22]) of 2 µg/mL (≈ 6.32 µM) and an MIC (Escherichia coli [23]) greater than 64 µg/mL. For the same compound, the MIC (Rhodococcus sp. [24]) was greater than 64 µg/mL, the MIC (Streptococcus pyogenes [25]) was greater than 64 µg/mL and the Activity (Escherichia coli [26]) was “inactive”. The MBC (Streptococcus pneumoniae [27]) was 16 µg/mL (≈ 50.6 µM), the MIC (Streptococcus pneumoniae [27]) was 16 µg/mL (≈ 50.6 µM) and the MIC [28] was greater than 64 µg/mL. For the same compound, the Activity [29] was “inactive”, the GI50 (NCI-H460) was 1.8 µg/mL (≈ 5.69 µM) and the MIC (Cryptococcus neoformans [30]) was 8 µg/mL (≈ 25.3 µM). For the same compound, the Activity (Nakaseomyces glabratus [31]) was “inactive”, the MIC (Streptococcus pneumoniae [32]) was 8 µg/mL (≈ 25.3 µM) and the MIC (Cryptococcus neoformans [33]) was greater than 64 µg/mL. For the same compound, the Activity (Candida albicans [34]) was “inactive”, the MBC (Staphylococcus aureus [35]) was 8 µg/mL (≈ 25.3 µM) and the MIC (Staphylococcus aureus [35]) was 4 µg/mL (≈ 12.6 µM). The MIC (Enterobacter cloacae [36]) was greater than 64 µg/mL and the GI50 (DU-145) was 1.7 µg/mL (≈ 5.37 µM).
